MrgX1 antag – antagonists of human MrgX1 receptor, primary screen, HEK293 cells, Fluo-4 calcium flux. Mas-related G-protein coupled receptor member X1 (Homo sapiens), Q96LB2. BAM8-22 antagonism; hits give low values. B-score at 10 µM. AID 588676, 2011. 1.3% of 310,000 active;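 active = calcium-response B-score plate-corrected more than 3 library SD below zero, starting fluorescence within 5 deviations, no agonist response on first addition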;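 note: peak minus trough fluorescence over baseline after final BAM8-22 challenge near maximal dose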
Target sequence (Q96LB2 whole entry, looked up): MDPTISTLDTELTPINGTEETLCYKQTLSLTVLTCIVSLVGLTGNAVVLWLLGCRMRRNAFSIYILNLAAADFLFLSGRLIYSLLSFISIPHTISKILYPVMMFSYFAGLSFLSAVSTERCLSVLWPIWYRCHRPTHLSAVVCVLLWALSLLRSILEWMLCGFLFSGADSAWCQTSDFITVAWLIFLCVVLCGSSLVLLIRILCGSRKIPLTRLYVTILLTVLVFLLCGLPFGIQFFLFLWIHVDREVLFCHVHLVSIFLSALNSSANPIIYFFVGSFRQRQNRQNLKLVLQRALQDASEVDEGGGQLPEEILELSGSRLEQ
MrgX1 agonist – agonists of human MrgX1 receptor, primary screen, HEK293 cells, Fluo-4 calcium flux; Mas-related G-protein coupled receptor member X1 (Homo sapiens), Q96LB2; Fluo-4 calcium fluorescence, agonist mode; hits give high values; B-score at 10 µM; AID 588627, 2011; 0.44% of 310,000 active;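 active = calcium response B-score plate-corrected fluorescence ratio at least 3 library SD, with starting fluorescence B-score inside 5 SD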
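Material: HEK293 cells stably expressing human MrgX1 receptor | Quantity: 15,000 cells per well | Times: Cells plated overnight, dye loaded 0.5 h 37 °C, 0.5 h room temperature | Measured by: Kinetic Fluo-4 NW fluorescence of intracellular calcium | Control set: Positive and negative controls per plate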
Kir21 block – inhibitors of mouse Kir2.1 inward-rectifier potassium channel; HEK293-Kir2.1, FluxOR thallium flux fluorescence; hits give low values; AID 1672, 2009; B-score at 10 µM; 0.85% of 310,000 active; Inward rectifier potassium channel 2 (Mus musculus), P35561;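 active = fluorescence ratio B-score at or below minus 3 SD of library scores, with starting-brightness B-score within 2 SD, cut at about -4.2 in these data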;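 note: channel flux triggered by added potassium and thallium sulfate stimulus; B-score of peak minus minimum fluorescence over baseline after thallium stimulus; more negative B-score means stronger Kir2.1 block with less thallium influx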
RGS4 act – RGS4 potentiators or activators, primary screen, cell-based, HEK293 M3R inducible RGS4, calcium flux. carbachol calcium flux Fluo4; hits give low values. B-score at 10 µM. 0.92% of 310,000 active;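 active = B-score of the integrated calcium signal more than 4 SD below the library mean, with starting fluorescence not abnormally high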;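 note: negative B-score means reduced calcium response which marks RGS4 activation or potentiation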
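Test system: HEK293 cells with stable M3R and inducible RGS4; also added: carbachol at ECmax as muscarinic agonist stimulus; schedule: dye loading 30 min 37 °C, buffer rest 30 min RT; technique: kinetic calcium fluorescence imaging with Fluo4-AM dye, 2 µM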
RGS4 block – RGS4 inhibitors, primary screen, cell-based, HEK293 M3R inducible RGS4, calcium flux; Regulator of G-protein signaling 4 (Homo sapiens), P49798; Fluo-4 calcium flux; hits give high values; triggered by carbachol at its EC20; B-score at 10 µM; 0.45% of 310,000 active;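 active = B-score, a plate-corrected calcium signal, over three deviations above library mean, with baseline fluorescence within five deviations of library mean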;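 note: RGS4 expression induced by doxycycline in cells with stable M3 receptor; B-score is computed from the integrated fluorescence ratio over baseline after carbachol; higher B-score means a larger calcium signal and so more RGS4 inhibition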
Target sequence (P49798 whole entry, looked up): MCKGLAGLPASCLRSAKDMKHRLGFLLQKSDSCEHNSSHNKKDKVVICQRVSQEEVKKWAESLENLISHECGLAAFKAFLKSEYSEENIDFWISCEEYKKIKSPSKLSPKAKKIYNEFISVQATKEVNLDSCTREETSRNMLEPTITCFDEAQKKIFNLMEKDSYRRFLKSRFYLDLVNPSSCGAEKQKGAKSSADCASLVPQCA
MrgX1 allo act – positive allosteric modulators of MrgX1, primary screen, HEK293 cells, Fluo-4 calcium flux | 0.63% of 310,000 active | Mas-related G-protein coupled receptor member X1 (Homo sapiens), Q96LB2 | FDSS; hits give high values | B-score at 10 µM;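 active = plate-corrected calcium response at least 3 library SD above typical, normal starting fluorescence, not activating the receptor alone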;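 note: compound read alongside a low EC10 to EC30 dose of BAM8-22 agonist; peak minus trough fluorescence over baseline measured at the second addition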
MrgX1 ant reconf – MrgX1 receptor antagonists, duplicate retest, confirmation, HEK293 cells, Fluo-4 calcium flux; remaining BAM8-22 calcium response % of control (hits give low values), % at 10 µM; BAM8-22 calcium flux; hits give low values; shares compounds with MrgX1 antag; AID 602420, 2012; 19% of 2,300 active;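 active = remaining agonist calcium response no higher than 100% minus 3 SD of agonist-only control wells, with starting fluorescence near control levels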;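 note: agonist BAM8-22 given at a near maximal EC90 to ECmax level; peak minus minimum fluorescence divided by baseline after agonist addition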
HEK293 Ca flux – nonspecific calcium signal in parental HEK293, confirmation, counter-screen for MrgX1 antagonist project, parental HEK293 cells, Fluo-4 calcium flux; shares compounds with MrgX1 antag; Fluo-4 calcium fluorescence, FDSS; fluorescence ratio F(max-min)/F0 at 10 µM; 2% of 4,000 active;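 active = duplicate-averaged calcium fluorescence ratio at least three times the standard deviation of buffer wells, a nonspecific response in parental cells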
HEK293 Ca counter – calcium response in parental HEK293 cells, primary screen, counter-screen for MrgX1 allosteric activator project, cell-based, Fluo-4 calcium flux, duplicate. shares compounds with MrgX1 antag. Fluo-4 fluorescence ratio; hits give high values. fluorescence ratio F(max-min)/F0 at 10 µM. 0.4% of 4,000 active. AID 624114, 2012;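 active = calcium fluorescence ratio, averaged over duplicates, at least 3 SD of the buffer-well ratio, meaning a nonspecific response in receptor-free cells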;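 note: untransfected parental HEK293 lacking MrgX1 used as counterscreen for MrgX1 allosteric activators; fluorescence change taken during the second addition on a kinetic imager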
HEK293 Ca cntr2 – calcium response in parental HEK293 cells, primary screen, counter-screen for MrgX1 agonist project, cell-based, Fluo-4 calcium flux, duplicate, agonist mode. shares compounds with MrgX1 antag. Fluo-4 calcium fluorescence (FDSS); hits give high values. fluorescence ratio F(max-min)/F0 at 10 µM. 8.7% of 4,000 active. AID 624115, 2012;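 active = calcium fluorescence ratio at least three times the spread of buffer wells, meaning a non-specific response in parental cells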
* hit, by the source's call; i = inactive; · = not tested or not shown. Sampled rows, rich in hits. Any-hit rate of the full collection: about 4.1%.

SMILES | MrgX1 antag | MrgX1 agonist | Kir21 block | RGS4 act | RGS4 block | MrgX1 allo act | MrgX1 ant reconf | HEK293 Ca flux | HEK293 Ca counter | HEK293 Ca cntr2
CNCc1ccccc1OCC(=O)Nc1ccccc1 | -4.6* | i | -1.1 | i | i | i | i | i | i | i
Nc1nc(Cl)nc2c1ncn2C1CC(O)C(CO)O1 (centres undefined) | -5.1* | i | -0.84 | i | i | i | i | i | i | i
O=C(NCc1ccccc1)c1cccc(COc2cccc(Cl)c2)c1 | -4.6* | i | 0.86 | i | i | i | i | i | i | i
Cc1ccc(C(=O)CC2(O)C(=O)N(C)c3ccc(Br)cc32)c(C)c1 (centres undefined) | i | i | -2.4 | i | i | i | · | · | · | ·
Cc1ccccc1CN1CCN(S(=O)(=O)c2cccs2)CC1 | -4.6* | i | 0.67 | i | i | i | i | i | i | i
CCOC(=O)c1cnc2ccccc2c1Nc1ccc2c(c1)OCCO2 | -5.5* | i | 0.5 | i | i | i | i | i | i | i
CS(=O)(=O)N(Cc1ccc(C(=O)N2CCc3ccccc3C2)cc1)c1ccccc1 | -7.5* | i | 1.2 | i | i | i | i | i | i | i
O=C(Cc1c[nH]c2ccccc12)NCc1ccc(Cl)cc1 | i | i | 1.3 | i | i | i | · | · | · | ·
CCn1c(SC(C)C(=O)NCC2CCCO2)nc2scc(-c3ccccc3)c2c1=O (centres undefined) | i | i | -1.9 | i | i | i | · | · | · | ·
CCOC(=O)c1cnc(Nc2nc3ccccc3o2)nc1CSC(=S)N(CC)CC | i | i | -1.3 | i | i | i | · | · | · | ·
Cc1ccc(Nc2nc3ccccc3c(=O)s2)cc1 | -7.3* | i | 0.65 | i | i | i | i | i | i | i
CCSc1nnc(NC(=O)C2CCCCC2C(=O)O)s1 (centres undefined) | i | i | -1.1 | i | i | i | · | · | · | ·
Cc1[nH]c(=O)[nH]c(=O)c1NC(=O)c1cccs1 | i | i | -0.02 | i | i | i | · | · | · | ·
CCOC(=O)c1c(C)[nH]c(C(=O)N/N=C/c2cccc(OC)c2)c1C | i | i | -0.78 | i | i | i | · | · | · | ·
CN(C)S(=O)(=O)N1CCC(n2nccc2NC(=O)CCCc2ccccc2)CC1 | i | i | 0.77 | i | i | i | · | · | · | ·
COC(=O)c1ccc(NC(=O)CN2CCN(c3ccccc3)CC2)cc1 | -6.7* | i | -0.03 | i | i | i | i | i | i | i
O=C(COc1ccc2c3c(c(=O)oc2c1)CCC3)N[C@@H](Cc1ccccc1)C(=O)O | i | i | 1.8 | i | i | i | · | · | · | ·
O=C(CCc1ccccc1)Nc1cc(C(F)(F)F)ccc1Cl | -4.5* | i | -0.45 | i | i | i | i | i | i | i
O=C(COC(=O)c1cccs1)c1ccc2ccccc2c1 | -5.6* | i | -2.3 | i | i | i | i | i | i | i
CCc1ccccc1OCC(=O)Nc1ccc(S(N)(=O)=O)cc1 | i | i | -0.24 | i | i | i | · | · | · | ·
Cc1nc(SCC(=O)O)c2oc3ccccc3c2n1 | i | i | 0.66 | i | i | i | · | · | · | ·
O=C(Nc1ccc(Cl)c(C(F)(F)F)c1)N1CCCC(O)C1 (centres undefined) | -6.2* | i | 0.5 | i | i | i | i | i | i | i
Cc1ccnc(N2CCC(C(=O)Nc3cccc(C(F)(F)F)c3)CC2)n1 | -4.8* | i | 0.49 | i | i | i | i | i | i | i
COCCCNC(=O)C1=CCN(S(=O)(=O)c2ccc(OC)cc2)CC1 | i | i | -1.1 | i | i | i | · | · | · | ·
CCOc1ccc(S(=O)(=O)Nc2ccc(S(=O)(=O)N3CCCCC3)cc2)cc1 | -5.3* | i | 0.08 | i | i | i | i | i | i | i
SMILES | MrgX1 antag | MrgX1 agonist | Kir21 block | RGS4 act | RGS4 block | MrgX1 allo act | MrgX1 ant reconf | HEK293 Ca flux | HEK293 Ca counter | HEK293 Ca cntr2
CC(C(=O)O)N(C(=O)c1ccccc1)c1ccc(F)cc1 (centres undefined) | -5.5* | i | -0.43 | i | i | i | 81%* | i | i | i
CCC(CC)COC(=O)C1=C(C)NC(=O)NC1c1ccc2c(c1)OCO2 (centres undefined) | i | i | -0.49 | i | i | i | · | · | · | ·
CCCc1nnc(-c2ccc(OC)cc2)o1 | -6* | i | -0.75 | i | i | i | i | i | i | i
Cc1ccc(S(=O)(=O)N(CC(=O)NC2CC2)c2ccc(C)c(Cl)c2)cc1 | -5* | i | -0.82 | i | i | i | i | i | i | i
Cn1cc(S(=O)(=O)CC(=O)Nc2ccc(Br)cc2)c2ccccc21 | -6.1* | i | 1.8 | i | i | i | i | i | i | i
CCN1CCN(c2ccc(S(=O)(=O)N3CCOCC3)cc2NC(=O)/C=C/c2ccc([N+](=O)[O-])cc2)CC1 | i | i | -2.5 | i | i | i | · | · | · | ·
CN(NC(=O)c1ccccc1)C1=NS(=O)(=O)c2ccccc21 | i | i | 1.2 | i | i | i | · | · | · | ·
O=C(Nc1ccc(F)cc1)Nc1ccc2c(c1)OCO2 | -4.8* | i | 0.31 | i | i | i | i | i | i | i
